# Test results from the M2OR odorant receptor database.
# Columns and labels:
# Settings in all cases: stereoisomer not certain
# OR5H8 (Homo sapiens) = OR5H8 (Homo sapiens) (UniProt P0DN80)
# Method in brief: (§1)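 Whether a receptor–molecule pair is responsive (active) rests on the original authors' judgment that its measured signal was statistically different from baseline. Pairs without that judgment are non-responsive (inactive). Sources used varied assay methods, commonly transient luciferase assays in mammalian cell lines.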
# OR5K1 F62L = test system: OR5K1 F62L
# Sequence of OR5K1 F62L (as listed by the source, stated change not applied): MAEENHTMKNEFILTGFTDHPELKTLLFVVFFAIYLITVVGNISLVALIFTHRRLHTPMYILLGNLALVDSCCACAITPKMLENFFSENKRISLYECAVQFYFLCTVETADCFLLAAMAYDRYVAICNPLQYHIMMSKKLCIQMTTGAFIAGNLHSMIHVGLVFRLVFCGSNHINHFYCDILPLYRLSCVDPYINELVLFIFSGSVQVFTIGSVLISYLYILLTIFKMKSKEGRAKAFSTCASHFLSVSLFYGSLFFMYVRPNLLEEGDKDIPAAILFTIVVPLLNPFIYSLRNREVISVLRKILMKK
# Method in brief: as §1
# OR5K1 (Homo sapiens) = target: T1, OR5K1 (Homo sapiens) (UniProt Q8NHB7)
# T1 sequence (whole entry): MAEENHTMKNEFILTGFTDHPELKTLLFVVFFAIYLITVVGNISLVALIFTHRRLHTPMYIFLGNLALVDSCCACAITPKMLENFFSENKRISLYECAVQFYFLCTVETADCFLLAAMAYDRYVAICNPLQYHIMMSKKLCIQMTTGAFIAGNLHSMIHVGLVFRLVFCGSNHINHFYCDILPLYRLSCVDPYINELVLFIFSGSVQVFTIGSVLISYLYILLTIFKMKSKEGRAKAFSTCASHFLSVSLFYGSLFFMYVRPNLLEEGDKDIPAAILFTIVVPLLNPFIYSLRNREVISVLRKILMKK
# Method in brief: as §1
# OR5M3 (Homo sapiens) = target: T2, OR5M3 (Homo sapiens) (UniProt Q8NGP4)
# T2 sequence (whole entry): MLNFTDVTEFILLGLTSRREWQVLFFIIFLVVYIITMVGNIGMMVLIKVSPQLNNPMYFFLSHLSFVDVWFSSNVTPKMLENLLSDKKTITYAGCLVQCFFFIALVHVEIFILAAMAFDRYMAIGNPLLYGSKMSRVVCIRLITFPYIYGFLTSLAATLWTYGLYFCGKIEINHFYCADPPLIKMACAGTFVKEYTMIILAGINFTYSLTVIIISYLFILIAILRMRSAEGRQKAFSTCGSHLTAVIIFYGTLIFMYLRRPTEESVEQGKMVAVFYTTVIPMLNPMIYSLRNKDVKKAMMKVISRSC
# Method in brief: as §1
# OR5K2 (Homo sapiens) = target: T3, OR5K2 (Homo sapiens) (UniProt Q8NHB8)
# T3 sequence (whole entry): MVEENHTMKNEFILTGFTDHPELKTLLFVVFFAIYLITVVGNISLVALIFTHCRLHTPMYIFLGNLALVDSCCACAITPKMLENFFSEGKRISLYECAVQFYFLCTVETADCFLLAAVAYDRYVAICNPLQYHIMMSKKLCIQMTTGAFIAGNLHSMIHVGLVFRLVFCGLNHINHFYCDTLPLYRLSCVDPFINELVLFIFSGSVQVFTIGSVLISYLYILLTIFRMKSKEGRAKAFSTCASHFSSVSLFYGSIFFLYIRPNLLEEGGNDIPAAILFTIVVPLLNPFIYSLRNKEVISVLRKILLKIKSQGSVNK
# Method in brief: as §1
# OR5K3 (Homo sapiens) = target: T4, OR5K3 (Homo sapiens) (UniProt A6NET4)
# T4 sequence (whole entry): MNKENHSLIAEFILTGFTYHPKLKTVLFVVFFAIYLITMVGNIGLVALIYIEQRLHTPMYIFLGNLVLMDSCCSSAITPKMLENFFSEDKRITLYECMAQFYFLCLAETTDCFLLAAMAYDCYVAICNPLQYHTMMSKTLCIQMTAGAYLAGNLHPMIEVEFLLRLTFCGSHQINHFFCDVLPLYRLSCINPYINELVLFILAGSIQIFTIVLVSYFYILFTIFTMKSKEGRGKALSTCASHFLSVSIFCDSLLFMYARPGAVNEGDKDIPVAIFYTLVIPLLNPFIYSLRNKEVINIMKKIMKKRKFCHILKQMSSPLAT
# Method in brief: as §1
# OR5K4 (Homo sapiens) = target: T5, OR5K4 (Homo sapiens) (UniProt A6NMS3)
# T5 sequence (whole entry): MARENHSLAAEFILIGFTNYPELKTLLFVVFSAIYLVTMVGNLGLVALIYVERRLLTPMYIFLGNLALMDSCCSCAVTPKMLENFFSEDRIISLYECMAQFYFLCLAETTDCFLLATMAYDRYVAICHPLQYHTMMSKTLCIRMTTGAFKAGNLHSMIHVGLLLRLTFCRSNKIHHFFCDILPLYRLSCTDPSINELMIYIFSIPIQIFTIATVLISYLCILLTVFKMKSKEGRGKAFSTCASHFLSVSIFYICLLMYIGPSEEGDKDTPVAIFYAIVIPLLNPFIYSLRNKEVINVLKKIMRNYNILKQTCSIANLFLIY
# Method in brief: as §1
# 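Further: active if original authors judged signal statistically different from baseline.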
# Sequence of OR5H8 (Homo sapiens) (P0DN80 whole entry): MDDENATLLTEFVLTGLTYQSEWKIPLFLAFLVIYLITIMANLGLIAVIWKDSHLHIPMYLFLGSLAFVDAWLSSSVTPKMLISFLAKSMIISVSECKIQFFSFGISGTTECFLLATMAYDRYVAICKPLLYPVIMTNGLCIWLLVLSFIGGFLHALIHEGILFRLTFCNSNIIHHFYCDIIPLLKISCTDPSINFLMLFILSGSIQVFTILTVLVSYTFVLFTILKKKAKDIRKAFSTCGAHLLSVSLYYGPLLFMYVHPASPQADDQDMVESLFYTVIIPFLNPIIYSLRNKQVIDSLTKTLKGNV
compound,measurement,setting,value
CC(=O)c1c(C)c([N+](=O)[O-])c(C(C)(C)C)c([N+](=O)[O-])c1C,odorant receptor agonist call,OR5H8 (Homo sapiens),inactive
CC1CCCCCCCCCCCCC(=O)C1 (stereo not drawn),odorant receptor agonist call,OR5H8 (Homo sapiens),inactive
Cc1cnc(C)c(C)n1,odorant receptor agonist call,OR5K1 F62L,active
CCCCCCC1CCC(=O)O1 (stereo not drawn),odorant receptor agonist call,OR5K1 (Homo sapiens),inactive
same,odorant receptor agonist call,OR5M3 (Homo sapiens),inactive
CCCCCCCCC=CC=O,odorant receptor agonist call,OR5K1 (Homo sapiens),inactive
same,odorant receptor agonist call,OR5M3 (Homo sapiens),inactive
CSCCCO,odorant receptor agonist call,OR5K1 (Homo sapiens),inactive
same,odorant receptor agonist call,OR5M3 (Homo sapiens),inactive
CC(C)CCO,odorant receptor agonist call,OR5K1 (Homo sapiens),inactive
same,odorant receptor agonist call,OR5M3 (Homo sapiens),inactive
CCCCCC(=O)OCC,odorant receptor agonist call,OR5K1 (Homo sapiens),inactive
same,odorant receptor agonist call,OR5M3 (Homo sapiens),inactive
CC(C)c1ccc(C=O)cc1,odorant receptor agonist call,OR5K1 (Homo sapiens),inactive
same,odorant receptor agonist call,OR5M3 (Homo sapiens),inactive
CCCSSCCC,odorant receptor agonist call,OR5K1 (Homo sapiens),inactive
same,odorant receptor agonist call,OR5M3 (Homo sapiens),inactive
O=C(O)CCc1ccccc1,odorant receptor agonist call,OR5K1 (Homo sapiens),inactive
same,odorant receptor agonist call,OR5M3 (Homo sapiens),inactive
CCCCCC=O,odorant receptor agonist call,OR5K1 (Homo sapiens),inactive
same,odorant receptor agonist call,OR5M3 (Homo sapiens),inactive
Cc1ccc(O)cc1,odorant receptor agonist call,OR5K1 (Homo sapiens),inactive
same,odorant receptor agonist call,OR5M3 (Homo sapiens),inactive
CCc1ccc(O)cc1,odorant receptor agonist call,OR5K1 (Homo sapiens),inactive
same,odorant receptor agonist call,OR5M3 (Homo sapiens),inactive
CCCC1CCCC(=O)O1 (stereo not drawn),odorant receptor agonist call,OR5K1 (Homo sapiens),inactive
same,odorant receptor agonist call,OR5M3 (Homo sapiens),inactive
O=c1ccc2ccccc2o1,odorant receptor agonist call,OR5K1 (Homo sapiens),inactive
same,odorant receptor agonist call,OR5M3 (Homo sapiens),inactive
Cc1cccc(C)c1O,odorant receptor agonist call,OR5K1 (Homo sapiens),inactive
same,odorant receptor agonist call,OR5M3 (Homo sapiens),inactive
CCCCCCCCC1CCC(=O)O1 (stereo not drawn),odorant receptor agonist call,OR5K1 (Homo sapiens),inactive
same,odorant receptor agonist call,OR5M3 (Homo sapiens),inactive
CCC(C)C=O (stereo not drawn),odorant receptor agonist call,OR5K1 (Homo sapiens),inactive
same,odorant receptor agonist call,OR5M3 (Homo sapiens),inactive
CCCCC1OC(=O)CC1C (stereo not drawn),odorant receptor agonist call,OR5K1 (Homo sapiens),inactive
same,odorant receptor agonist call,OR5M3 (Homo sapiens),inactive
CCCCC(=O)O,odorant receptor agonist call,OR5K1 (Homo sapiens),inactive
same,odorant receptor agonist call,OR5M3 (Homo sapiens),inactive
CCCSSSC,odorant receptor agonist call,OR5K1 (Homo sapiens),inactive
same,odorant receptor agonist call,OR5M3 (Homo sapiens),inactive
CCCCCCCCCC(=O)OCC,odorant receptor agonist call,OR5K1 (Homo sapiens),inactive
same,odorant receptor agonist call,OR5M3 (Homo sapiens),inactive
COc1ccc(C)cc1O,odorant receptor agonist call,OR5K1 (Homo sapiens),inactive
same,odorant receptor agonist call,OR5M3 (Homo sapiens),inactive
CC(=O)OCCc1ccccc1,odorant receptor agonist call,OR5K1 (Homo sapiens),inactive
same,odorant receptor agonist call,OR5M3 (Homo sapiens),inactive
COc1nccnc1CC(C)C,odorant receptor agonist call,OR5K1 (Homo sapiens),active
same,odorant receptor agonist call,OR5K2 (Homo sapiens),inactive
same,odorant receptor agonist call,OR5K3 (Homo sapiens),inactive
same,odorant receptor agonist call,OR5K4 (Homo sapiens),inactive
same,odorant receptor agonist call,OR5M3 (Homo sapiens),inactive
C=CC(=O)CCCCC,odorant receptor agonist call,OR5K1 (Homo sapiens),inactive
same,odorant receptor agonist call,OR5M3 (Homo sapiens),inactive
CCCc1ccc(O)c(OC)c1,odorant receptor agonist call,OR5K1 (Homo sapiens),inactive
same,odorant receptor agonist call,OR5M3 (Homo sapiens),inactive
C=Cc1ccc(O)c(OC)c1,odorant receptor agonist call,OR5K1 (Homo sapiens),inactive
same,odorant receptor agonist call,OR5M3 (Homo sapiens),inactive
